Compound activity (PubChem BioAssay)
Compounds with a hit are over-represented: about 8.2% of the library has one in this group of screens.
SF1 activator: SF-1 (human) activation; Q13285; CHO-K1 Gal4-SF-1 LBD luciferase reporter; % increase over DMSO SF-1-specific signal; activation, % at 10 µM; 65,000 tested, 1.9% active; AID 522;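 active = activation above the mean activation of all tested compounds plus 3 SD, cut at about 50% in these data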
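Test system: transient Gal4-SF-1 LBD reporter, CHO-K1; Amount: 4,000 CHO-K1 cells per well; Doses: 10 µM only; Timing: compound exposure 20 h at 37 °C; Signal: luciferase light emission; Read-out basis: percent activation relative to DMSO median and mock-transfected background; Control set: DMSO negative control and −SF1 background wells; Replicates: one test per compound.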
M1 ag: M1 muscarinic receptor agonism; CHO-M1 cells, Fluo-4 calcium fluorescence, agonist mode; hits give high values; B-score at 10 µM; 64,000 tested, 3% active; AID 626;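 active = fluorescence rise, raw or as B-score row- and column-corrected plate score, outside the 99.7% band of its plate's samples, either direction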
D1 mod: allosterically modulates the human D1 dopamine receptor | P21728 | HEK293 D1, CRE-luciferase, dopamine EC30 potentiation; actives deviate in either direction | B-score at 10 µM | 58,000 tested, 5.9% active | AID 641;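 active = luminescence count or its row- and column-corrected plate score outside the 99.7% band of the plate's sample wells, on either side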
Target sequence (P21728 whole entry, looked up): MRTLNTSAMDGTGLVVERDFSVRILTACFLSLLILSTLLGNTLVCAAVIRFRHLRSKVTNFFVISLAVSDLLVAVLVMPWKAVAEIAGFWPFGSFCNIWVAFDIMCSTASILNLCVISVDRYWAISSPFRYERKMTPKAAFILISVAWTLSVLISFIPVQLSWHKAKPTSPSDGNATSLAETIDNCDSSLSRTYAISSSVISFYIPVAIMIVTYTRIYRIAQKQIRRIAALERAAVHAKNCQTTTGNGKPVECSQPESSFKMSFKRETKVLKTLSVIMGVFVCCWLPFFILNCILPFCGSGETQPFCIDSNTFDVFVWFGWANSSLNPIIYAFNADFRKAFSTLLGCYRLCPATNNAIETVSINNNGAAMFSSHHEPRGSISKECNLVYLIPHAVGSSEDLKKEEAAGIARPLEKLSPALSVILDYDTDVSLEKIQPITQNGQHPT
HePTP inh: inhibitors of human HePTP phosphatase. 110,000 tested, 0.64% active. P35236. recombinant HePTP phosphatase activity, OD absorbance. inhibition, % at 20 µM; in the data active = inhibition above about 50%;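 also: plate controls were vehicle for no effect and reference inhibitor for full effect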
RORA act: activates the human nuclear receptor RORA. AID 560. P35398. CHO-K1 Gal4-RORA LBD luciferase reporter, luminescence; percent increase over mock-subtracted basal signal. activation, % at 10 µM. 65,000 tested, 1.5% active;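 active = activation above the mean of all tested compounds plus 3 SD, cut at about 49% in these data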;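 also: 0% = DMSO-treated RORA cells and 100% = added signal equal to DMSO minus mock-transfected cells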
M1 antag: antagonists of rat M1 muscarinic receptor. B-score at 10 µM. CHO-M1 cells, Fluo-4 calcium, ACh EC80 antagonist mode; hits give low values. AID 628. P08482. 64,000 tested, 3.4% active;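 active = calcium fluorescence response, raw or row-and-column corrected B-score, differing from the plate sample mean either way at a set confidence level, mostly lower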
M1 antag conf: M1 muscarinic receptor (rat) antagonism, confirmed | shares compounds with M1 antag | CHO-M1 cells, Fluo-4 calcium, ACh EC80 antagonism; hits give low values | calcium response (max-min fluorescence) at 10 µM | 1,700 tested, 43% active | AID 677;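 active = calcium response below the same-plate mean of wells given acetylcholine alone at its 80%-effect dose, minus 3 SD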;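 also: raw fluorescence intensity difference in arbitrary instrument units and not normalized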
mGluR4 antag: selectivity test for M1 antagonists: human mGluR4 receptor; shares compounds with M1 antag; CHO-mGluR4 calcium flux, Fluo-4 fluorescence, glutamate EC80; hits give low values; fluorescence response (max-min) at 10 µM; 1,700 tested, 0.9% active;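 active = fluorescence response below the plate's average for near-maximal glutamate wells, less 3 SD of those wells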;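 also: raw unnormalized fluorescence span taken in the window right after glutamate addition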
The depositor's hits bear a star; / = not tested or not shown.

SMILES	SF1 activator	M1 ag	D1 mod	HePTP inh	RORA act	M1 antag	M1 antag conf	mGluR4 antag
O=C(NCc1ccco1)c1cc(-c2cccnc2)nc2ccccc12	-1.7	0.288	0.36	6.3	-5.3	-0.394	/	/
CN1/C(=C\C(=O)c2ccco2)c2ccccc2CC1(C)C	-11.8	-0.136	-0.462	2.0	14.3	-2.92*	641	244
CC(C)(C)P(=O)(CO)c1ccccc1 (stereo not drawn)	15.3	-0.38	0.559	-0.7	21.1	-2.5*	508	195
Cc1ccc(-c2nnc3sc(C4COc5ccccc5O4)nn23)cc1 (stereo not drawn)	5.1	0.307	1.02	1.5	-8.9	-3.37*	476	223
CCC(O)CNc1nc(SC)nc2sc3c(c12)CCN(C)C3 (stereo not drawn)	-9.6	0.00923	/	-0.2	18.8	-4.34*	154*	197
CN1CCN(C(=O)N2c3ccccc3C=Cc3ccccc32)CC1	3.6	1.8	-2.08	8.7	7.8	-18*	19.6*	198
COc1ccc(-c2nn3c(-c4ccccn4)nnc3s2)cc1OC	5.2	2.67	/	0.7	4.8	-0.246	/	/
Cc1ccc(/C=C(/C#N)C(=O)Nc2cccc(Br)c2)o1	/	/	/	1.0	/	/	/	/
CCOC(=O)COc1cc2c3c(c(=O)oc2cc1C)CCCC3	-8.7	1.53	1.1	3.2	10.9	-17.2*	119*	271
COc1cc(C(=O)OCn2nnc3ccccc3c2=O)cc(OC)c1OC	3.8	0.687	1.02	7.9	-0.2	-0.178	/	/
Cc1ccc(N2CCN(CCc3nc4cc(NS(C)(=O)=O)ccc4n3C)CC2)cc1	-0.6	1.7	-1.96	15.3	-2.1	-3.75*	503*	234
O=C(/C=C/c1ccc(Cl)cc1)Nc1ccc(Cl)cn1	/	/	/	8.1	/	/	/	/
Cc1cccc(S(=O)(=O)c2c(N)n(Cc3ccco3)c3nc4ccccc4nc23)c1	-15.1	0.0376	-0.305	-8.5	-20.3	1.07	/	/
CCN(CC)CCCN(C(=O)c1cccs1)c1nc(-c2ccc(OC)cc2)cs1	-0.7	-1.41	-1.85	7.6	25.5	-5.35*	321*	237
CCOc1ccc(CN2CCN(C(=O)c3ccco3)CC2)cc1	/	/	/	2.9	/	/	/	/
CC(C)(C)NS(=O)(=O)c1ccc(CCC(=O)N2CCCCC2)cc1	-10.9	-0.0807	-0.493	2.2	-6.6	-0.247	/	/
CN(C)c1nc(N)nc(Cn2ccnc2)n1	0.3	0.793	0.728	-10.7	-21.1	0.13	/	/
COc1ccc(NC(=O)c2ccc(Cl)c(S(=O)(=O)N3CCc4ccccc4C3)c2)cn1	5.4	0.241	/	7.3	-7.0	-1.46*	681	210
CN(C)c1ccc(C2C3C(=O)N(c4ccc(C(=O)O)cc4)C(=O)C3ON2c2ccccc2)cc1 (stereo not drawn)	-10.1	-0.444	-3.29	7.0	-0.6	-2.47*	15.3*	215
CCOC(=O)c1c(NC(=O)CSc2nnc(-c3ccccc3)n2CC)sc(C(C)=O)c1C	9.8	0.0581	0.872	11.5	3.5	-1.22*	496	204
CC(C)n1c(-c2ccco2)csc1=Nc1cccnc1	3.8	-0.225	0.163	4.3	-27.6	-3.28*	471*	194
Nc1nnc(CC(=O)N/N=C/c2cccc(Cl)c2)s1	/	/	/	5.3	/	/	/	/
Clc1ccccc1-c1nn2c(-c3ccccn3)nnc2s1	9.1	0.404	/	3.6	-15.9	-0.231	/	/
CCOC(=O)CSc1nc2ccccc2c(=O)n1C	3.6	-0.0737	/	-0.1	-18.6	-1.79	/	/
CCOC(=O)N1CCN(C(=O)c2oc3ccc(S(=O)(=O)N4CCOCC4)cc3c2C)CC1	1.3	0.171	/	2.5	14.4	-0.274	/	/
SMILES	SF1 activator	M1 ag	D1 mod	HePTP inh	RORA act	M1 antag	M1 antag conf	mGluR4 antag
COc1cc(C(=O)N2CCN(C(=O)C3CC3)CC2)cc(OC)c1OC	11.1	-0.943	1.83	2.7	-7.2	-3.09*	543*	224
O=C(NC1CC2CCC(C1)N2C(=O)NCc1ccccc1)C1CC1 (stereo not drawn)	9.6	0.0297	0.906	5.5	4.5	-2.21*	419*	241
CSc1nc(NCc2ccco2)c2c3c(sc2n1)CN(C)CC3	1.6	1.69	-4.05*	-9.8	-10.5	-2.79*	711	250
COC(=O)CCSCC(=O)Nc1cc(C)on1	0.7	-0.708	/	5.0	-3.1	0.668	/	/
Cc1ccc(OCC(=O)N/N=C\c2cccc(OC(=O)c3cccs3)c2)cc1	/	/	/	5.4	/	/	/	/
CN1CCc2c(sc3ncn4nc(-c5ccccc5O)nc4c23)C1	4.9	-0.126	/	3.6	-6.9	-3.72*	353*	248
COc1cccc(-n2ccnc2SCC(=O)NCc2ccccc2)c1	2.5	0.0928	1.45	-5.1	7.1	-2.67*	528	191
O=C(/C=C/c1ccc(-c2ccc(Cl)cc2)o1)c1ccccc1	/	/	/	-0.4	/	/	/	/
O=CNC(Nc1ccc(Cl)cc1Cl)C(Cl)(Cl)Cl (stereo not drawn)	/	/	/	-6.5	/	/	/	/
COC(=O)c1cc2occc2n1CC(=O)Nc1ccc(OC)c(OC)c1	-4.9	-0.00352	0.359	-0.6	-0.6	0.416	/	/
O=C(Nc1nc2sc3c(c2c(=O)s1)CCCC3)c1ccc([N+](=O)[O-])cc1	/	/	/	14.3	/	/	/	/
N=c1c2c(n(Cc3ccc(Cl)c(Cl)c3)c3c1CCC3)CCCC2	-7.1	-0.352	-3.42	-0.9	17.3	-2.45*	433*	236
O=C(c1ccc(Br)o1)N1CCN(c2ccc3nnc(-c4ccccc4)n3n2)CC1	-20.1	0.908	2.26	-9.3	-8.2	-6.41*	264*	225
O=c1c2c([nH]c3ccccc13)C(=C1CCCC1)CC2	-10.7	0.773	0.0187	9.8	-9.9	-0.143	/	/
Cc1ccc(/C=N/NC(=S)NC2CCS(=O)(=O)C2)cc1 (stereo not drawn)	/	/	/	6.9	/	/	/	/
Clc1ccccc1CN1CCN(N=Cc2ccccc2)CC1	/	/	/	-7.3	/	/	/	/
COc1ccc2[nH]c3c(c2c1)CN(C)CC3	0.1	0.756	-2.65	8.9	25.3	-1.94*	448	193
CSc1nc(SCC(N)=O)c2c3c(sc2n1)CN(C)CC3	-0.2	-0.85	/	0.9	12.3	-5.12*	361*	253
Cc1nc2sccn2c(=O)c1CCN1CCC(=C(c2ccccc2)c2ccc(F)cc2)CC1	-19.4	0.651	-3.42	14.0	-7.6	-10.1*	138*	209
CCc1ccc(CN(C)CCc2ccccn2)cc1	5.8	0.344	-0.58	5.3	-17.4	-7.31*	357*	208
CCOc1cc(/C=C2\SC(=Nc3ccc(C)c(Cl)c3)NC2=O)ccc1O	/	/	/	7.0	/	/	/	/
COc1ccccc1Nc1nc(N)nc(CN2CCC(Cc3ccccc3)CC2)n1	14.5	-0.302	-1.87	/	-4.7	-2.4*	452*	228
COc1ccc(Nc2nc(N)nc(CN3CCC(Cc4ccccc4)CC3)n2)cc1	-3.0	-1.36	-3*	-10.9	-16.8	-10*	319*	265
